Measurements reported in ChEMBL document CHEMBL1833952, “Inhibition of COX-1 activity and COX-2 expression by 3-(4'-geranyloxy-3'-methoxyphenyl)-2-trans propenoic acid and its semi-synthetic derivatives” (Bioorg Med Chem Lett, 2011).
Activity calls are given as the source filed them. No cut-off for these calls is given here.

Tests used:
Raji = assay: Inhibition of TPA-induced EBV-early antigen activation in human Raji cells; assay type: cell-based; conditions: human gammaherpesvirus 4, dose or concentration not given here
HL-60 = assay: Inhibition of superoxide radicals production in human HL60 cells; assay type: functional
[1] = Antiinflammatory activity in human monocytes assessed as inhibition of LPS-induced COX2 expression assessed per ug of protein at 100 uM after 20 hrs using rabbit polyclonal antibody IgG by SDS-PAGE analysis (reference value: 1.53 +/- 0.3 ng/ug); assay type: functional, Monocyte
How it was run: (§1)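 Isolated human monocytes (3 × 10⁶ cells/ml) treated 20 h with test agent or vehicle in the presence of LPS; unstimulated cells as control. Cells lysed; equal protein loads run on SDS-polyacrylamide gel and immunoblotted with rabbit polyclonal antibody to a human COX-2-specific sequence (band ~72 kDa); beta-actin as loading control. Three experiments; dose-response series used for IC50.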

[2] = molecular target: T1, Prostaglandin G/H synthase 1 (Ovis aries) (UniProt P05979); assay: (§2) Inhibition of ovine COX1 using TMPD as substrate preincubated for 15 mins
T1 sequence (whole entry): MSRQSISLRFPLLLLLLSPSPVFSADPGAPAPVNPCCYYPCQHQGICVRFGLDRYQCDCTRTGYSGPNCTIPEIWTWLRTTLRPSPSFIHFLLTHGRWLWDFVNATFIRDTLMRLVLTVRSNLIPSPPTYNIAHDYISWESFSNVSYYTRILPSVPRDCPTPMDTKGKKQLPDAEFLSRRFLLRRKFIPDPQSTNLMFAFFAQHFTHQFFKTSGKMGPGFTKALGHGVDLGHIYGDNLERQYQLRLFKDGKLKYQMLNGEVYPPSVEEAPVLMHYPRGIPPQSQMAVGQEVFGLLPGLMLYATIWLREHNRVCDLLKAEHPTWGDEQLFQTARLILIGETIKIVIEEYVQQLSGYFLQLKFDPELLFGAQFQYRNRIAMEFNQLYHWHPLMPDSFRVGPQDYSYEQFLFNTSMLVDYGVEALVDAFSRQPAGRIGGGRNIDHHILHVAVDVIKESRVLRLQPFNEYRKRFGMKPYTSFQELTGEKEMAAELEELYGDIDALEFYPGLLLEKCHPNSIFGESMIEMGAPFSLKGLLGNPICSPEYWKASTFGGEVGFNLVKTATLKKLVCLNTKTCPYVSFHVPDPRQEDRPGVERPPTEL

[3] = molecular target: T2, Prostaglandin G/H synthase 2 (Ovis aries) (UniProt P79208); assay: Inhibition of ovine COX2 using TMPD as substrate at 300 uM preincubated for 15 mins
T2 sequence (whole entry): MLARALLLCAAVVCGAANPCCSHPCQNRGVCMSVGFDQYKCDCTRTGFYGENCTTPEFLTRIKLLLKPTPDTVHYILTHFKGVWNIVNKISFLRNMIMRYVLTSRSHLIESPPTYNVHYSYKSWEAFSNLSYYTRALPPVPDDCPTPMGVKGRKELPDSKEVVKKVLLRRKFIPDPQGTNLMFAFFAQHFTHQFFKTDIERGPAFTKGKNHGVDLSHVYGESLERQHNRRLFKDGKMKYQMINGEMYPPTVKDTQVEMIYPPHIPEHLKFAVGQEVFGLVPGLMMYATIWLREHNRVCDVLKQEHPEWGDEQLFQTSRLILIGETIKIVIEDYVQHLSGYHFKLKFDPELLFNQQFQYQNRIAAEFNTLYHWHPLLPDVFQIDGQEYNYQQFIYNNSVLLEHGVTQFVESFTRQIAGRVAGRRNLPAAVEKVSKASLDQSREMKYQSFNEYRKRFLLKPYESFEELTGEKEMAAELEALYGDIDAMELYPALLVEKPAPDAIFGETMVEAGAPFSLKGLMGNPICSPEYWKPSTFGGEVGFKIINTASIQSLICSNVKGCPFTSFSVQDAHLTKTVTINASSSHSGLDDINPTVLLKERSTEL

Monocyte [4] = assay: Antiinflammatory activity in human monocytes assessed as inhibition of LPS-induced COX2 expression at 100 uM after 20 hrs using rabbit polyclonal antibody IgG by SDS-PAGE analysis; assay type: functional, cell-based; how it was run: as §1
[5] = Antiinflammatory activity in human monocytes assessed as inhibition of LPS-induced COX2 expression at 25 uM after 20 hrs using rabbit polyclonal antibody IgG by Western blot analysis; assay type: functional; conditions: Monocyte; how it was run: as §1
[6] = molecular target: T3, Prostaglandin G/H synthase 1 (Ovis aries, UniProt P05979); assay: as §2
T3 sequence (P05979 whole entry): T1 sequence (whole entry)

Monocyte [7] = assay: Antiinflammatory activity in human monocytes assessed as inhibition of LPS-induced COX2 expression after 20 hrs using rabbit polyclonal antibody IgG by Western blot analysis; assay type: functional, cell-based; how it was run: as §1
[8] = Antiinflammatory activity in human monocytes assessed as inhibition of LPS-induced COX2 expression at 10 uM after 20 hrs using rabbit polyclonal antibody IgG by Western blot analysis; assay type: functional; conditions: Monocyte; how it was run: as §1
Monocyte [9] = assay: Antiinflammatory activity in human monocytes assessed as inhibition of LPS-induced COX1 expression at 100 uM after 24 hrs using rabbit polyclonal antibody IgG by Western blot analysis; assay type: functional, cell-based
How it was run: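 Isolated human monocytes (3 × 10⁶ cells/ml) incubated with LPS, vehicle or test agent; lysates immunoblotted with a specific anti-COX-1 antibody to assess COX-1-like immunoreactivity.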

Monocyte [10] = assay: Antiinflammatory activity in human monocytes assessed as inhibition of LPS-induced COX2 expression at 100 uM after 20 hrs using rabbit polyclonal antibody IgG by Western blot analysis; assay type: functional, cell-based; how it was run: as §1
[11] = molecular target: T4, Prostaglandin G/H synthase 2 (Homo sapiens) (UniProt P35354); assay: Inhibition of COX2 promoter activity in human DLD1 cells at 100 uM; assay type: cell-based; conditions: DLD-1
T4 sequence (whole entry): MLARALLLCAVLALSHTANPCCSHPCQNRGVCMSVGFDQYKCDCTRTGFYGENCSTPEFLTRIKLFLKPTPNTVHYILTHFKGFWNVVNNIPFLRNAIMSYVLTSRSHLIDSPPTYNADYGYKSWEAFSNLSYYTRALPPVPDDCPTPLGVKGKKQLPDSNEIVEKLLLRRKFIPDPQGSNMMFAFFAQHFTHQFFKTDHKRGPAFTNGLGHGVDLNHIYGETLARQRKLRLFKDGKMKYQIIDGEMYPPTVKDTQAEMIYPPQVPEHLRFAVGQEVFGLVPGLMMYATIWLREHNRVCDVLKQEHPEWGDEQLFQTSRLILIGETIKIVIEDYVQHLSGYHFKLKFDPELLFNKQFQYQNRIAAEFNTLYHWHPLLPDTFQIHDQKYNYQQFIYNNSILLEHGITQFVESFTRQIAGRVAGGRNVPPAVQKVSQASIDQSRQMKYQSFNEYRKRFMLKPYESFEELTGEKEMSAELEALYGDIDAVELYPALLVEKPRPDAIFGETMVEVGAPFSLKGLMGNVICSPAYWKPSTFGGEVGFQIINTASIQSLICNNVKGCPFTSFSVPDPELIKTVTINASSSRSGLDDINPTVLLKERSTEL

Monocyte [12] = assay: Antiinflammatory activity in human monocytes assessed as inhibition of LPS-induced COX2 expression at 5 uM after 20 hrs using rabbit polyclonal antibody IgG by SDS-PAGE analysis; assay type: functional, cell-based; how it was run: as §1

Structure (SMILES)	inhibition [2]	inhibition [3]	inhibition (Monocyte [9])	inhibition (Monocyte [10])	further results
CCOC(=O)/C=C/c1ccc(OC/C=C(\C)CCC=C(C)C)c(OC)c1					inhibition (Raji): 78%; inhibition (INH) (HL-60): 45%
CC(C)=CCC/C(C)=C/COc1ccc(/C=C/C(=O)O)cc1	inactive	inactive			Activity [1]: 1.7 ng/µg
CC(C)=CCOc1ccc(/C=C/C(=O)O)cc1		74%			inhibition (Monocyte [4]): Active; inhibition at 25 µM [5]: 13%; IC50 [6]: 35.1 µM; inhibition (Monocyte [7]): Dose-dependent effect
COc1cc(/C=C/C(=O)O)ccc1OC/C=C(\C)CCC=C(C)C		97.5%			inhibition (Monocyte [4]): Active; inhibition at 10 µM [8]: 20%; IC50 [6]: 54.2 µM; inhibition (Monocyte [7]): Dose-dependent effect
CC(C)=CCOc1ccc(/C=C/C(=O)O)cc1C	inactive	inactive	inactive	inactive	
COc1cc(/C=C/C(=O)O)ccc1OCC=C(C)C [BOROPINIC ACID]	inactive	inactive			Activity [1]: 1.78 ng/µg
COC(=O)/C=C/c1ccc(OC/C=C(\C)CCC=C(C)C)c(OC)c1					inhibition (Raji): 81%; inhibition (INH) (HL-60): 35%; inhibition [11]: 50%
C[C@@H]1C[C@H]2[C@@H]3CCC4=CC(=O)C=C[C@]4(C)[C@@]3(F)[C@@H](O)C[C@]2(C)[C@@]1(O)C(=O)CO					inhibition (Monocyte [12]): Active
CC(C)=CCOc1ccc(/C=C/C(=O)O)cc1Cl	inactive	inactive	inactive	inactive	
CC(C)=CCC/C(C)=C/COc1ccc(/C=C/C(=O)O)cc1Cl	inactive	inactive	inactive	inactive	
CC(C)=CCC/C(C)=C/COc1ccc(/C=C/C(=O)O)cc1C	inactive	inactive	inactive	inactive	
